Laboratory results taken from ChEMBL document CHEMBL1145496 (Antimicrob Agents Chemother, 2007).
Values after ≈ are worked out from the molar mass of the structure shown.

Tests used:
Type in all cases: functional
Enterococcus faecalis [1] = assay: Antimicrobial activity against beta-lactamase producing Enterococcus faecalis TX0630 isolate by agar dilution method
Outline: (§1)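 Agar dilution MIC on Mueller-Hinton agar II per CLSI, standard inoculum 10⁴ CFU/spot; drug dissolved in 9.9% glacial acetic acid plus 1% DMSO. Control strains E. faecalis ATCC 29212, S. aureus ATCC 29213, E. coli 25922.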

Enterococcus faecalis [2] = assay: Antimicrobial activity against vancomycin B-resistant Enterococcus faecalis TX2484 isolate by agar dilution method; outline: as §1
Enterococcus faecalis [3] = assay: Antimicrobial activity against vancomycin A-resistant Enterococcus faecalis TX2784 isolate by agar dilution method; outline: as §1
Enterococcus faecalis [4] = assay: Antimicrobial activity against beta-lactamase producing Enterococcus faecalis TX5070 isolate by agar dilution method
Outline: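 Starting inoculum was 10⁴ CFU/spot, and E. faecalis ATCC 29212 served as control. Drug was diluted in 9.9% glacial acetic acid plus 1% DMSO.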

Enterococcus faecalis [5] = assay: Antimicrobial activity against beta-lactamase producing vancomycin-resistant Enterococcus faecalis isolates by agar dilution method; outline: as §1
Enterococcus faecalis [6] = assay: Antimicrobial activity against beta-lactamase producing vancomycin-resistant Enterococcus faecalis TX0614 isolate at 10^7 […]
Outline: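 High-inoculum MIC by broth dilution in Mueller-Hinton broth at 10⁷ CFU/ml (per ml in broth, not per spot).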

Enterococcus faecalis [7] = assay: Antimicrobial activity against beta-lactamase producing vancomycin-resistant Enterococcus faecalis TX0921 isolate at 10^4 CFU/spot; outline: as §1
Enterococcus faecalis [8] = assay: Antimicrobial activity against beta-lactamase producing vancomycin-resistant Enterococcus faecalis TX0614 isolate at 10^4 CFU/spot; outline: as §1
Enterococcus faecalis [9] = assay: Antimicrobial activity against beta-lactamase producing vancomycin-resistant Enterococcus faecalis TX0638 isolate at 10^4 CFU/spot; outline: as §1
Enterococcus faecalis [10] = assay: Antimicrobial activity against beta-lactamase producing Enterococcus faecalis TX0630 isolate at 10^4 CFU/spot
Outline: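 Agar dilution MIC on Mueller-Hinton agar II following CLSI recommendations, with a standard inoculum of 10⁴ CFU/spot. Drug was diluted in 9.9% glacial acetic acid plus 1% DMSO. Control strains were E. faecalis ATCC 29212, S. aureus ATCC 29213 and E. coli 25922. Isolates were recovered from −80°C frozen stocks.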

Enterococcus faecalis [11] = assay: Antimicrobial activity against Enterococcus faecalis TX0645 isolate at 10^4 CFU/spot; outline: as §1
Enterococcus faecalis [12] = assay: Bactericidal activity against vancomycin B-resistant Enterococcus faecalis TX2484 isolate assessed as decrease in viable count after 24 hrs
Outline: (§2)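 Time-kill in 20 ml BHI broth, starting inoculum 10⁷ CFU/ml from overnight culture. Viable counts at 0, 4 and 24 h by plating on BHI agar after centrifuging 1-ml samples and resuspending in 0.9% saline to remove carryover. Detection limit 10 CFU/ml. Bactericidal = ≥3-log₁₀ CFU/ml drop over 0–24 h. Two to four runs per strain.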

Enterococcus faecalis [13] = assay: Bactericidal activity against vancomycin A-resistant Enterococcus faecalis TX2784 isolate assessed as decrease in viable count after 24 hrs; outline: as §2

SMILES | MIC (Enterococcus faecalis [1]) | MIC (Enterococcus faecalis [2]) | MIC (Enterococcus faecalis [3]) | MIC (Enterococcus faecalis [4]) | MIC50 (Enterococcus faecalis [5]) | MIC90 (Enterococcus faecalis [5]) | MIC (Enterococcus faecalis [6]) | MIC (Enterococcus faecalis [7]) | MIC (Enterococcus faecalis [8]) | MIC (Enterococcus faecalis [9]) | MIC (Enterococcus faecalis [10]) | MIC (Enterococcus faecalis [11]) | log10CFU/ml (Enterococcus faecalis [12]) | log10CFU/ml (Enterococcus faecalis [13])
CC1(C)S[C@@H]2[C@H](NC(=O)[C@H](N)c3ccccc3)C(=O)N2[C@H]1C(=O)O [AMPICILLIN] | 1 mg/L (≈ 2.86 µM) | 0.5 mg/L (≈ 1.43 µM) | 0.5 mg/L (≈ 1.43 µM) | – | – | – | – | – | – | – | – | – | – | –
Nc1nc(/C(=N/O)C(=O)N[C@@H]2C(=O)N3C(C(=O)O)=C(/C=C4\CCN([C@@H]5CCNC5)C4=O)CS[C@H]23)ns1 [CEFTOBIPROLE] | 0.25 mg/L (≈ 0.468 µM) | 0.5 mg/L (≈ 0.935 µM) | 0.25 mg/L (≈ 0.468 µM) | 0.125 mg/L (≈ 0.234 µM) | 0.25 mg/L (≈ 0.468 µM) | 1 mg/L (≈ 1.87 µM) | 2 mg/L (≈ 3.74 µM) | 0.25 mg/L (≈ 0.468 µM) | 1 mg/L (≈ 1.87 µM) | 0.25 mg/L (≈ 0.468 µM) | 0.125 mg/L (≈ 0.234 µM) | 0.25 mg/L (≈ 0.468 µM) | >3 | >3
CN[C@H](CC(C)C)C(=O)N[C@H]1C(=O)N[C@@H](CC(N)=O)C(=O)N[C@H]2C(=O)N[C@H]3C(=O)N[C@H](C(=O)N[C@H](C(=O)O)c4cc(O)cc(O)c4-c4cc3ccc4O)[C@H](O)c3ccc(c(Cl)c3)Oc3cc2cc(c3O[C@@H]2O[C@H](CO)[C@@H](O)[C@H](O)[C@H]2O[C@H]2C[C@](C)(N)[C@H](O)[C@H](C)O2)Oc2ccc(cc2Cl)[C@H]1O [VANCOMYCIN] | 0.5 mg/L (≈ 0.345 µM) | > 256 mg/L | > 256 mg/L | 8 mg/L (≈ 5.52 µM) | – | – | – | – | – | – | – | – | – | –
